RGS4 block – RGS4 inhibitors, primary screen, cell-based, HEK293 M3R inducible RGS4, calcium flux; B-score at 10 µM; Fluo-4 calcium flux; active compounds read high; triggered by carbachol at its EC20; actives 0.45% (n = 310,000); AID 463165, 2010;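 active means B-score, a plate-corrected calcium signal, over three deviations above library mean, with baseline fluorescence within five deviations of library mean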;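 further: RGS4 expression induced by doxycycline in cells with stable M3 receptor; B-score is computed from the integrated fluorescence ratio over baseline after carbachol; higher B-score means a larger calcium signal and so more RGS4 inhibition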
Target sequence (P49798 whole entry, looked up): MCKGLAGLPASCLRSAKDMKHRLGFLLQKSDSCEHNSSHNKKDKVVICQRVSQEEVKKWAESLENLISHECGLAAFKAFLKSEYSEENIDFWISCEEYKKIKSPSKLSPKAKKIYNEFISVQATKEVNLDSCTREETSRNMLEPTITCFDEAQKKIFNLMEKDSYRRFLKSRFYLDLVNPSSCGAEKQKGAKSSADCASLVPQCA
MrgX1 antagonist – antagonists of human MrgX1 receptor, primary screen, HEK293 cells, Fluo-4 calcium flux; Mas-related G-protein coupled receptor member X1 (Homo sapiens), Q96LB2; BAM8-22 antagonism; active compounds read low; B-score at 10 µM; actives 1.3% (n = 310,000);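 active means calcium-response B-score plate-corrected more than 3 library SD below zero, starting fluorescence within 5 deviations, no agonist response on first addition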;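 further: peak minus trough fluorescence over baseline after final BAM8-22 challenge near maximal dose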
Kir21 inh – inhibitors of mouse Kir2.1 inward-rectifier potassium channel; Inward rectifier potassium channel 2 (Mus musculus), P35561; HEK293-Kir2.1, FluxOR thallium flux fluorescence; active compounds read low; B-score at 10 µM; actives 0.85% (n = 310,000);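 active means fluorescence ratio B-score at or below minus 3 SD of library scores, with starting-brightness B-score within 2 SD, cut at about -4.2 in these data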;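 further: channel flux triggered by added potassium and thallium sulfate stimulus; B-score of peak minus minimum fluorescence over baseline after thallium stimulus; more negative B-score means stronger Kir2.1 block with less thallium influx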
Target sequence (P35561 whole entry, looked up): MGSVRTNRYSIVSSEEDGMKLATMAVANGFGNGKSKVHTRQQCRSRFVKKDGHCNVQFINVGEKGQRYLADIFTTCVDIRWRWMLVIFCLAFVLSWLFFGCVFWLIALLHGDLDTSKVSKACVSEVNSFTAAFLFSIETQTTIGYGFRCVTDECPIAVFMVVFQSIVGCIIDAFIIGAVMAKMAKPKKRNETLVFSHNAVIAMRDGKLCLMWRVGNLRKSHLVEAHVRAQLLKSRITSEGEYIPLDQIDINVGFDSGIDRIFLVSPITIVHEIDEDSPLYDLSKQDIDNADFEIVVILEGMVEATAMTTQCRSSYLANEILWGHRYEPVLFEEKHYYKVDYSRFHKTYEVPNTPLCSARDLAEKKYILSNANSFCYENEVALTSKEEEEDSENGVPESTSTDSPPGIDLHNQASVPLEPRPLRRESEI
MrgX1 allo act – positive allosteric modulators of MrgX1, primary screen, HEK293 cells, Fluo-4 calcium flux. FDSS; active compounds read high. B-score at 10 µM. actives 0.63% (n = 310,000);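 active means plate-corrected calcium response at least 3 library SD above typical, normal starting fluorescence, not activating the receptor alone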;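 further: compound read alongside a low EC10 to EC30 dose of BAM8-22 agonist; peak minus trough fluorescence over baseline measured at the second addition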
MrgX1 agonist – agonists of human MrgX1 receptor, primary screen, HEK293 cells, Fluo-4 calcium flux | actives 0.44% (n = 310,000) | Fluo-4 calcium fluorescence, agonist mode; active compounds read high | B-score at 10 µM | Mas-related G-protein coupled receptor member X1 (Homo sapiens), Q96LB2;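 active means calcium response B-score plate-corrected fluorescence ratio at least 3 library SD, with starting fluorescence B-score inside 5 SD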
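Test system: HEK293 cells stably expressing human MrgX1 receptor; Input: fifteen thousand cells per well; Dosing: compound delivered in addition one of three; Schedule: overnight seeding, then 1 h dark dye loading; Technique: Fluo-4 NW calcium fluorescence; Measure: B-scored fluorescence response ratio; Controls: positive and negative controls per plate.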
RGS4 pot – RGS4 potentiators or activators, primary screen, cell-based, HEK293 M3R inducible RGS4, calcium flux. carbachol calcium flux Fluo4; active compounds read low. B-score at 10 µM. actives 0.92% (n = 310,000). AID 463111, 2010;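 active means B-score of the integrated calcium signal more than 4 SD below the library mean, with starting fluorescence not abnormally high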;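 further: negative B-score means reduced calcium response which marks RGS4 activation or potentiation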
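Assay system: Inducible-RGS4 HEK293 cells carrying M3 receptor | Schedule: Compound preincubation 20 min at room temperature before agonist | Signal: Kinetic calcium fluorescence imaging with Fluo4-AM dye, 2 µM | Read-out basis: B score from integrated fluorescence ratio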
Hits are given with their value; . = inactive; / = not tested or not shown; ! = not active in a repeat. Most compounds without a hit are left out; they make up all but 4.1% or so of the library.

SMILES	RGS4 block	MrgX1 antagonist	Kir21 inh	MrgX1 allo act	MrgX1 agonist	RGS4 pot
CC1COc2ccccc2N1S(=O)(=O)c1ccc(Cl)cc1 (centres undefined)	.	.	-4.41	.	.	.
CC(C)CCNC(=O)C1CCCN(S(=O)(=O)c2ccc(-n3cnnn3)cc2)C1 (centres undefined)	.	.	.	.	.	.
COC(=O)CCCC(=O)N1CCCC(CNS(=O)(=O)c2ccc(OC)cc2)C1 (centres undefined)	.	-4.6	.	.	.	.
COc1ccc(C(c2c(C)[nH]n(C(N)=S)c2=O)C(C#N)C#N)cc1 (centres undefined)	/	.	/	.	.	/
COc1ccccc1NC(=O)C(C/C=C(/C)Cl)C(C)=O (centres undefined)	.	.	.	.	.	.
CC(C)Cn1c(NCCN(C)C)nc2c1c(=O)[nH]c(=O)n2C	.	.	.	.	.	.
O=S(=O)(NCCc1ccccc1)c1ccc(Br)s1	.	.	-4.2	.	.	.
CC(=O)NC(CC(=O)N1CCCC1)c1ccccc1 (centres undefined)	.	-5.3	.	.	.	.
COc1cc(/C=N/NC(=O)NC23CC4CC(CC(C4)C2)C3)ccc1O	.	.	.	.	.	.
CC(=O)Nc1ccc(OCCOc2ccc(/C=C3\C(=N)N4N=C(C(C)C)SC4=NC3=O)cc2)cc1	.	.	.	.	32	.
CCOC(=O)c1c(N2C(=O)Nc3cc(Cl)c(Cl)cc3N2O)sc2c1CCCCC2	/	.	/	.	49.6	/
COc1ccc2nc3cc(Cl)ccc3c(C#N)c2c1	.	.	.	.	.	.
COc1cc(NC(=O)COC(=O)[C@@H]2CCCN2S(=O)(=O)c2ccc(Cl)cc2)cc(OC)c1OC	/	.	/	8.9	.	/
Cc1cc(Cl)c(OCCOCCN2CCC(C)CC2)c(Br)c1	.	.	-5.16	.	.	.
O=C(Nc1ccc(Oc2ccccc2)nc1)C1CCCCN1Cc1cccc(O)c1 (centres undefined)	.	.	.	.	.	.
c1cncc(-c2nnc(-c3cccnc3)nn2)c1	.	.	.	.	.	.
O=C(c1ccco1)N1CCCN(Cc2nc(-c3ccc4c(c3)OCO4)no2)CC1	.	.	.	.	.	.
COc1ccc(CCNCC(O)c2ccccc2)cc1 (centres undefined)	.	.	-4.89	.	.	.
CCN(CC)c1ccc(/C=C/C(=O)c2cccnc2)cc1	.	.	.	.	.	.
CC(=O)C1=C(O)C(=O)N(Cc2ccccc2)C1c1ccc(Br)cc1 (centres undefined)	.	.	.	.	.	.
CC1CCN(CCCCOc2cccc(Br)c2)CC1	.	.	.	.	.	-7.02
CCC(=O)N(CCC(c1ccco1)C(C)C)Cc1ccccc1 (centres undefined)	.	.	-6.1	.	.	.
COC(=O)[C@H](Cc1ccccc1)NC(=O)N1Cc2ccccc2C[C@H]1C(=O)OC	.	.	.	.	.	.
Nc1ccc(-n2cnc3cc([N+](=O)[O-])ccc32)cc1	.	.	.	.	.	.
Cc1ccc(C(C)NC(=S)NC2CCCCC2)cc1C (centres undefined)	.	.	-5.3	.	.	.
SMILES	RGS4 block	MrgX1 antagonist	Kir21 inh	MrgX1 allo act	MrgX1 agonist	RGS4 pot
CC(C)c1ccccc1NC(=S)N(C)C	.	.	.	.	.	.
Cc1ccc(N(CC2CO2)S(=O)(=O)c2ccc([N+](=O)[O-])cc2)cc1 (centres undefined)	.	.	-4.3	7.4	.	.
Cc1ccc(N=C2SC(C(=O)Nc3ccc(OC(F)(F)F)cc3)C(N)=C2C(=O)Nc2c(C)cc(C)cc2C)cc1 (centres undefined)	/	.	/	10	.	/
COc1cc(/C=C2/C(=O)ON=C2C)cc(Cl)c1O	.	.	.	.	40	.
COc1ccccc1NC(=O)C(C)N(C)CCOc1ccccc1 (centres undefined)	.	.	.	.	.	.
Cc1ccc(S(=O)(=O)NCCC(=O)NC2CCCC2)cc1	.	.	.	.	.	.
CSc1ccc(CN(C)C(=O)C(Cc2ccccc2)NC(=O)c2ccccc2)cc1 (centres undefined)	.	.	.	.	.	-7.3
Cc1cc(C)c(OCCCON2C(=O)CCC2=O)c(Br)c1	.	.	.	.	.	.
COc1ccc(CCN2C(=S)N(c3ccccc3)C(=O)C2CC(=O)O)cc1OC (centres undefined)	.	.	.	.	.	.
Cc1ccc(C(=O)N/C(=C\c2ccc(-c3ccc(Cl)cc3)o2)C(=O)NCCCN(C)C)cc1	.	.	-5.3	.	.	.
Cc1ccc([N+](=O)[O-])c(OCCCN2CCC(Cc3ccccc3)CC2)c1	.	.	-9.9	.	.	.
CC(SCc1ccccc1)C(=O)Nc1ccccc1-c1ccccc1 (centres undefined)	.	.	.	11.6	.	.
COc1ccc2ccccc2c1CN(C)Cc1ccccc1	.	.	.	.	.	.
CCCCS(=O)(=O)N1CCCC(C(=O)NCCc2ccccc2)C1 (centres undefined)	.	.	.	.	.	.
O=C(/C=C/c1ccccc1Cl)c1cccnc1	.	.	.	.	28	.
N=c1oc2c3c4c(cc2cc1C(=O)Nc1ccccc1)CCCN4CCC3	.	.	.	.	.	-9.3
Cc1ccc2oc(-c3cccc(NC(=S)NC(=O)/C=C/c4ccco4)c3)nc2c1	.	.	.	.	.	-7.1
CC1(C)CC(=O)C(C=NC2CC(C)(C)NC(C)(C)C2)=C(O)C1	.	.	.	.	.	.
CCCN(CC(=O)Nc1ccccc1OC)C(=O)c1cccc(S(=O)(=O)NCc2ccccc2)c1	.	-6.1	.	.	.	.
COc1cccc(C(=O)Nc2nnc(C3CCCO3)s2)c1 (centres undefined)	.	.	.	.	.	.
CC(C)Oc1ccc(C(CC(=O)O)NC(=O)Cc2ccc(Cl)cc2)cc1 (centres undefined)	.	.	.	.	.	.
CCc1nc2ccccc2c(=O)n1NC(=O)c1c(O)c2ccccc2[nH]c1=O	.	.	.	.	.	.
CCCCCCCCCCCCCCCC[N+](C)(C)CC	.	-5.3	-6.8	.	.	.
O=C(c1cc(-c2ccc(Cl)c(Cl)c2)on1)N1CCCCCC1	.	.	.	.	.	.
CCCc1nc2ccccc2c(=O)n1NC(=O)c1c(O)c2ccccc2n(C)c1=O	.	.	.	10	.	.
CC(/C=N/n1c(-c2ccccn2)n[nH]c1=S)=C\c1ccccc1	.	.	.	.	.	.
CN(CCC#N)Cc1cc(=O)oc2ccc3ccccc3c12	.	.	.	.	.	.

Source: PubChem
